Measurements: ChEMBL document CHEMBL2380272, “Biological evaluation of bisbenzaldehydes against four Mycobacterium species” (Eur J Med Chem, 2013)
Converted amounts (≈) assume the structure as drawn.

Experiments:
[1] = tested on: Mycobacterium tuberculosis; assay: Antimycobacterial activity against multidrug-resistant Mycobacterium tuberculosis LAM-1 clinical isolate assessed as growth inhibition after 6 days by BACTEC 460-TB method; type: functional; conditions: LAM-1, 144 h
How it was run: (§1)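 BACTEC 460-TB radiometric assay measuring 14CO2 from 14C-palmitic acid. The MDR LAM-1 isolate was precultured to growth index 300, then inoculated into a fresh vial with compound dilutions made in 7H9 + 10% OADC. Final concentrations were 0.4–1.2 µM. GI was read daily. MIC90 and MIC99 came from comparison with untreated controls diluted 10- and 100-fold. A 0.1 µg/mL isoniazid culture served as the resistance control.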

[2] = tested on: Mycobacterium tuberculosis; assay: Antimycobacterial activity against multidrug-resistant Mycobacterium tuberculosis LAM-1 clinical isolate assessed as growth inhibition at 1 to 1.2 uM after 6 days by BACTEC 460-TB method relative to 10 to 100 times diluted untreated control; type: functional; how it was run: as §1

| SMILES | MIC90 [1] [µM] | growth inhibition (GI) [2] [%] |
| --- | --- | --- |
| O=Cc1ccc(OCCCCCCCCCOc2ccc(C=O)cc2)cc1 | 0.6 (≈ 0.221 µg/mL) | – |
| O=Cc1ccc(OCCCCCCCCCCCCOc2ccc(C=O)cc2)cc1 | 0.4 (≈ 0.164 µg/mL) | 99 |
| O=Cc1ccc(OCCCCCCCCCCCOc2ccc(C=O)cc2)cc1 | 0.6 (≈ 0.238 µg/mL) | 99 |
| O=Cc1ccc(OCCCCCCCCCCOc2ccc(C=O)cc2)cc1 | 0.6 (≈ 0.229 µg/mL) | – |
